SR-BI uptake up: activators of SR-BI mediated DiI-HDL uptake, primary screen, ldlA[mSR-BI] CHO cells, DiI fluorescence; activation, % at 12.5 µM; 3 h; 100 = double the neutral-control signal; AID 504775, 2011; hit rate 0.096% among 320,000;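 active means mean replicate activation of at least 60% and every replicate at or above 60%; inconclusive means mean or all-replicate condition met, but not both; inactive means mean below 60% and not all replicates reaching 60%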;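 further: 0% = median plate neutral-control signal and 100% = twice that signal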
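Material: SR-BI-overexpressing, LDLR-lacking CHO cells; schedule: compound exposure 3 h, 37 °C; reagent: DiI-labelled HDL at 10 µg/mL final; technique: bottom-read fluorescence, 550/595 nm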
Vif imaging: HIV Vif self-association inhibitors, primary screen, imaging, HEK293T, single point | AID 602346, 2012 | HEK293T cells, Vif self-association by quenched fluorescence, 24 h | inhibition, % at 7.49 µM | hit rate 0.35% among 340,000; in the data active means inhibition above about 50%, passing the limit was not always enough; inconclusive means no clear call, values can overlap the other calls; inactive means below about 31%
Bfl-1 A1 inh: caspase 3/7 activation in MEF A1-2A-BIM cells, primary screen, A1 inhibitor project, cell-based, luminescence, HTS | hit rate 0.066% among 330,000 | caspase activation, % (concentration not given with the values) | Caspase-Glo 3/7 luminescence, 3 h; percent of clofoctol response, vehicle zero;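 active means over half of replicate activation scores above 10%, or exactly half above 10 with the replicate mean above 10; inconclusive means replicate mean below 10 yet half the replicates above 10; inactive means over half of replicates below 10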
SR-BI DiI inh: inhibitors of SR-BI mediated HDL lipid uptake, primary screen, ldlA[mSR-BI] cells, fluorescence, single point; ldlA[mSR-BI] CHO cells, DiI-HDL uptake fluorescence, 3 h; inhibition, % at 12.5 µM; hit rate 0.96% among 320,000; AID 488896, 2010;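 active means mean replicate inhibition of at least 70% and a set share of replicates each scoring 70 or more; inconclusive means meets just one of the two criteria; inactive means fails both criteria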;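 further: 0% = median of neutral control wells and 100% = median of positive control wells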
Target sequence (Q61009 whole entry, looked up): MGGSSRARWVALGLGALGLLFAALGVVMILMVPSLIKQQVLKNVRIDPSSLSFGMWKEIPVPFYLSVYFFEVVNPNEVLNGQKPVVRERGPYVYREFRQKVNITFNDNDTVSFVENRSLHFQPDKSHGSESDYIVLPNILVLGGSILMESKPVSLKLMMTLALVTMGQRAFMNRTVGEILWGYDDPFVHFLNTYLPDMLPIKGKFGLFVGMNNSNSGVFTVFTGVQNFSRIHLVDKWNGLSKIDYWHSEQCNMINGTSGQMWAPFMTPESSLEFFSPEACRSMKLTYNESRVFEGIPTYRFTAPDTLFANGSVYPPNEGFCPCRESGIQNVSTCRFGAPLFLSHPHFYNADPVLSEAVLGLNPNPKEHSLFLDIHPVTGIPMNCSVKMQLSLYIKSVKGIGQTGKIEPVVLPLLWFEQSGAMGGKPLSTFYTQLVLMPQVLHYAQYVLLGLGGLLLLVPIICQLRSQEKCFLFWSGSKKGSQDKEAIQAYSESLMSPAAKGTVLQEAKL
H9c2 TAG inh: inhibitors of triacylglycerol accumulation, primary screen, cell-based, uHTS, fluorescence, H9c2 | H9c2 cells, Nile Red lipid (TAG) fluorescence; cells loaded with 200 µM oleic acid | inhibition, % at 12.5 µM | hit rate 0.66% among 230,000 | AID 651582, 2012;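 active means pattern-corrected inhibition of lipid staining of at least 50% with the nuclear-stain viability signal not falling by more than 50%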;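 further: 0% = DMSO wells and 100% = triacsin C control wells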
H9c2 TAG conf: triacylglycerol accumulation inhibitors, retest, confirmation, cell-based, single concentration, Nile Red fluorescence, H9c2 | shares compounds with H9c2 TAG inh | AID 651629, 2012 | H9c2 lipid accumulation; cells loaded with 200 µM oleic acid | hit rate 71% among 990 | inhibition, % at 12.5 µM;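 active means mean inhibition across replicates of 40% or more; inactive means mean inhibition below 40%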;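 further: plate controls were DMSO only wells for no effect and Triacsin C treated wells for full effect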
* = called active by the depositor; ? = inconclusive; . = not tested or not shown. In the library only some 1.6% were active in any assay of this set; here they are far more common.

SMILES	SR-BI uptake up	Vif imaging	Bfl-1 A1 inh	SR-BI DiI inh	H9c2 TAG inh	H9c2 TAG conf
Cc1c(Nc2cc(N3CCOCC3)c3nonc3c2[N+](=O)[O-])c(=O)n(-c2ccccc2)n1C	.	.	0	.	.	.
CCC(=O)NC(Nc1sc2c(c1C(=O)OC)CCCC2)(C(F)(F)F)C(F)(F)F	-15	5	-1	15	51*	26
O=C(Nc1nncs1)c1cccc(S(=O)(=O)N2CCc3ccccc32)c1	29	1	1	-29	-6	.
CCC(=O)OCC(=O)N=c1sccn1Cc1ccc(C)cc1	10	5	0	-10	-1	.
CC1(C)Nc2ccc(O)cc2-c2c1ssc2=S	-12	2	0	12	-11	.
CC1(C)Cc2nc3sc4c(SCC(=O)NCc5ccco5)ncnc4c3cc2CO1	-18	-3	-6	18	54*	47*
Cc1cc(C)n(CCNC(=O)CC2C(=O)NCCN2CC2CCCCC2)n1 (configuration not stated)	23	4	-1	-23	-10	.
CCCCCCN(C(=O)CCCCCN1C(=O)NC(c2ccc([N+](=O)[O-])cc2)C(C(=O)OCc2ccccc2)=C1C)C(C(=O)NCCCC)C1CCCCC1 (configuration not stated)	14	4	.	-14	66*	56*
COc1ccc(NC(=S)Nc2nc(CC(=O)Nc3ccccc3OC)cs2)cc1	-50	-25	1	50	7	.
Cc1ccc2nc(NC(=O)CN(C)S(=O)(=O)c3cccc4nsnc34)sc2c1	-53	16	1	53	71*	65*
CN(C)CCCn1c(SCC(=O)Nc2nc(-c3cccc(Br)c3)cs2)nc2ccccc2c1=O	.	.	1	.	79*	67*
CC12CCCCC1N(O)C(=O)C(=O)N2O (configuration not stated)	-5	-2	0	5	.	.
CC(C)(C)n1nc2c(c1NC(=O)C1CC(=O)N(c3ccc(Cl)cc3)C1)CS(=O)(=O)C2 (configuration not stated)	21	7	-1	-21	-2	.
COc1ccc(-n2cc(CN3CCCC3)c(-c3cccc(F)c3)n2)cc1	-14	-1	1	14	80*	25
CC(NC(=O)C1CCN(S(=O)(=O)c2cccs2)CC1)c1cccc(Cl)c1 (configuration not stated)	-18	0	-1	18	16	.
C/C(CC(=O)Nc1ccccn1)=N\NC(=O)c1ccccc1	.	.	-1	.	.	.
c1ccc(OCCNc2nc(NCC3CC3)nc3cc(-c4ccccc4)sc23)cc1	.	-8	.	.	57*	41*
O=C(CCC(=O)N1CCOc2ccc(Cl)cc21)NCCCN1CCC(Cc2ccccc2)CC1	9	-4	0	-9	90*	62*
COc1cccc(CN2CCN(CCCc3ccccc3)C(CCO)C2)c1O (configuration not stated)	-48	-9	0	48	.	.
COc1cccc(/C=N/NC(=S)NC2CC3CCC2C3)c1OC (configuration not stated)	-9	9	0	9	-5	.
CSc1ccc2c(c1)N(CCC1CCCCN1C)c1ccccc1S2 (configuration not stated)	-5	-4	0	5	85*	59*
Cc1ccc(S(=O)(=O)N(C)C)cc1NC(=O)COC(=O)CNC(=O)c1cccs1	-2	.	0	2	-3	.
Cc1c(N=Cc2cccs2)c(=O)n(-c2ccccc2)n1C	27	.	-1	-27	.	.
CSc1ccc(/C=C/C(=O)c2ccc(NC(=O)Cc3ccccc3)cc2)cc1	.	-5	0	.	59*	22
CCOc1ccc(C(=O)N2CCC3(CC2)NCCc2[nH]cnc23)cc1OCC	36	2	0	-36	.	.
SMILES	SR-BI uptake up	Vif imaging	Bfl-1 A1 inh	SR-BI DiI inh	H9c2 TAG inh	H9c2 TAG conf
Cc1cc(C(=O)CSc2nnc(NCc3ccccc3)s2)c(C)n1C	-25	11	-1	25	51*	27
CC(C)NC(=O)N(C)C[C@H]1Oc2cc(C#Cc3ccc(F)cc3)ccc2S(=O)(=O)N([C@H](C)CO)C[C@H]1C	.	19	.	.	56*	63*
O=C(/C=C/[C@H]1O[C@@H](n2ccc(=O)[nH]c2=O)[C@H](O)[C@@H]1O)NCCN1CCCC1	.	1	.	.	.	.
Cc1cc(N/N=C/c2ccc(F)cc2)nc(-n2nc(C)cc2C)n1	.	-1	0	.	57*	53*
O=C(Cc1ccccc1)NCCCc1ccccc1	9	-6	0	-9	9	.
O=C1c2ccccc2C(=O)c2c1ccc(C(=O)N1CCCCC1)c2NCCO	-13	-15	0	13	83*	83*
CCOc1cc(C(=O)N/N=C/c2cn(-c3ccccc3)nc2-c2cc3ccccc3o2)cc(OCC)c1OCC	.	1	.	.	59*	63*
CCNc1nc(SCC(=O)OC)nc(N(C)C)n1	25	-2	-1	-25	2	.
O=C1N=C(N2CCOCC2)S/C1=C/c1ccc(-c2ccc(F)cc2)o1	-63	21	1	63	66*	42*
CC(C)(C)c1ccc(C(=O)NNc2cc(N3CCCCC3)nc(N3CCCCC3)n2)cc1	26	3	1	-26	60*	36
O=[N+]([O-])c1ccc(Nc2nc(N3CCOCC3)nc(N3CCOCC3)n2)cc1	-26	-2	0	26	53*	61*
CS(=O)(=O)c1ccc(NC(=O)c2ccc3c(c2)S(=O)(=O)N=C2CCCCCN23)cc1	9	-14	0	-9	8	.
CCC(C)(C)NC(=O)C(c1ccccc1F)N(Cc1ccco1)C(=O)c1csnn1 (configuration not stated)	23	2	2	-23	53*	19
O=S1(=O)CCN(CCCCc2ccccc2)CC1	.	18	.	.	5	.
CC(Sc1nc(N)cc(N)n1)C(=O)Nc1ccc(N2CCOCC2)cc1 (configuration not stated)	2	13	1	-2	-39	.
CCOC(=O)c1c(CN2CCNCC2)nc2ccc(Cl)cc2c1-c1ccccc1	24	5	.	-24	70*	78*
C=CCNc1nc(Nc2ccc(OC)c(OC)c2)c2sc(-c3ccccc3)cc2n1	.	16	.	.	70*	82*
